Results on 13 molecules are retold here after ChEMBL document CHEMBL4251712, “Mbandakamine-Type Naphthylisoquinoline Dimers and Related Alkaloids from the Central African Liana Ancistrocladus ealaensis with Antiparasitic and Antileukemic Activities” (J Nat Prod, 2018).

The structures appear in SMILES notation. The source made the active and inactive calls. The calls are words filed in the database; no cut-off is given here. Bounds are passed on as bounds.

Series [1] relates to Plasmodium falciparum. The experiment in a line: Antiplasmodial activity against chloroquine-sensitive Plasmodium falciparum NF54 assessed as reduction in [3H]-hypoxanthine incorporation pretreated for 48 hrs followed by [3H]-hypoxanthine addition measured after 24 hrs by liquid scintillation counting method. The format is functional, organism-based.
Series [2] is described as follows: Resistance index, ratio of IC50 for human CEM/ADR5000 cells to IC50 for human CCRF-CEM cells. The format is functional. In a few lines:
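Degree of resistance calculated as IC50 for CEM/ADR5000 divided by IC50 for CCRF-CEM; IC50s from resazurin viability assay after treatment at 0.001 to 100 μM, three independent experiments of six parallels each.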

Series [3] relates to Plasmodium falciparum. The experiment in a line: Antiplasmodial activity against chloroquine and pyrimethamine-resistant Plasmodium falciparum K1 assessed as reduction in [3H]-hypoxanthine incorporation pretreated for 48 hrs followed by [3H]-hypoxanthine addition measured after 24 hrs by liquid scintillation counting method. The format is functional, organism-based. A digest of the protocol: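 IC50 against the K1 strain taken as the mean of two independent assays, with individual values differing by a factor of less than 2.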

Series [4] relates to Trypanosoma brucei rhodesiense. The experiment in a line: […] activity against Trypanosoma brucei rhodesiense STIB 900 trypomastigote after 72 hrs by Alamar blue assay. Format: functional, organism-based. As to conditions: for IC50: STIB 900, 72 h. In a few lines: (§1)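 IC50 values are means of two independent assays, individual values differing by less than a factor of 2.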
(Alamar Blue is a resazurin reagent that responds to reducing activity.)

Series [5] concerns ADR5000 cell line. The experiment in a line: Antileukemic activity against human CEM/ADR5000 cells after 24 to 48 hrs by resazurin dye based fluorescence assay. The format is functional, cell-based. In a few lines:
(§2)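 Leukemia cells treated with compounds across 0.001 to 100 μM, doxorubicin as reference drug; viability read by resazurin assay. Values are means with standard deviation of three independent experiments, each with six parallel measurements.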

Series [6] is described as follows: Selectivity index, ratio of IC50 for rat L6 cells to IC50 for chloroquine and pyrimethamine-resistant Plasmodium falciparum K1. The format is toxicity. The following applies: read-out: Ratio IC50. In a few lines: (§3)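 Selectivity index is the L6-cell IC50 divided by the P. falciparum IC50 for the matching strain (K1 or NF54). Each IC50 is the mean of two independent assays, with individual values differing by a factor of less than 2.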

Series [7] relates to CCRF-CEM. The experiment in a line: Antileukemic activity against human CCRF-CEM cells after 24 to 48 hrs by resazurin dye based fluorescence assay. The format is functional, cell-based. A digest of the protocol: as §2
Series [8] is described as follows: Selectivity index, ratio of IC50 for rat L6 cells to IC50 for chloroquine-sensitive Plasmodium falciparum NF54. The following applies: read-out: Ratio IC50. Format: toxicity. In a few lines: as §3
A further series relates to Leishmania donovani. Briefly: […] activity against Leishmania donovani MHOM-ET-67/L82 axenic amastigotes after 72 hrs by Alamar blue assay. The following applies: for IC50: MHOM-ET-67/L82, 72 h. The format is functional, organism-based. A digest of the protocol:
as §1

A further series relates to L6. Briefly: Cytotoxicity against rat L6 cells after 72 hrs by Alamar blue assay. The format is cell-based. The following applies: L6, 72 h. In a few lines:
as §1

The next series concerns Trypanosoma cruzi. Briefly: […] activity against Trypanosoma cruzi Tulahuen C4 infected in rat L6 cells after 96 hrs by CPRG/Nonidet reagent based photometric analysis. The following applies: for IC50: Tulahuen C4, L6, 96 h. Format: functional, organism-based. In a few lines:
as §1

Series [9] relates to CCRF-CEM. The experiment in a line: Antileukemic activity against human CCRF-CEM cells assessed as reduction in cell viability at 0.001 to 100 uM after 24 to 48 hrs by resazurin dye based fluorescence assay relative to control.
In series [10] the test system is ADR5000 cell line. Briefly: Antileukemic activity against human CEM/ADR5000 cells assessed as reduction in cell viability at 0.001 to 100 uM after 24 to 48 hrs by resazurin dye based fluorescence assay relative to control.
Series [11] has as its system Plasmodium falciparum. Briefly: Antiplasmodial activity against Plasmodium falciparum NF54. The format is functional, organism-based. In a few lines:
as §1

What is called IC50 is the concentration needed to halve the response being measured. Turning to `COc1cc(O)c(-c2ccc(OC)c3c(O)cc(C)c(-c4cc(-c5c(O)cc(OC)c6c5C[C@@H](C)N[C@H]6C)c5cc(C)cc(OC)c5c4O)c23)c2c1C(C)=N[C@H](C)C2`, the IC50 was 0.337 µM in the series with Plasmodium falciparum [1]; 0.126 µM with Plasmodium falciparum [3]; 4.1 µM in [4]; 19 µM in the series with ADR5000 cell line [5]; 2.96 µM in the series with CCRF-CEM [7]; over 100 µM with Leishmania donovani. Further, inhibition in the series with L6 was half-maximal at 8.87 µM (IC50). In addition, the “Ratio IC50” value in [2] was found to be 6.4. The selectivity ratio worked out at 70.4 in series [6] and 26.3 in series [8].
`COc1cc(O)cc2c1C(C)=N[C@@H](C)C2`: the outcome (in the series with Plasmodium falciparum [1]; with Plasmodium falciparum [3]; in series [4]; with Trypanosoma cruzi; with Leishmania donovani) was inactive.
As to `COc1cc(O)c2c(c1)C[C@H](C)N[C@H]2C`, the outcome (in the series with Plasmodium falciparum [1]; with Plasmodium falciparum [3]; in series [4]; with Trypanosoma cruzi; in the series on Leishmania donovani) was inactive.
In the case of `COc1cc(O)c(-c2cc(-c3c(C)cc(O)c4c(OC)ccc(-c5c(O)cc(OC)c6c5C[C@@H](C)N[C@@H]6C)c34)c(O)c3c(OC)cc(C)cc23)c2c1[C@@H](C)N[C@H](C)C2`, the IC50 in the series with Plasmodium falciparum [1] is 0.13 µM; in the series on ADR5000 cell line [5], 23.9 µM; in the series on CCRF-CEM [7], 7.4 µM. Also, the “Ratio IC50” value in [2] is recorded as 3.2.
As to `COc1cc(OC)c2c(c1-c1ccc(O)c3c(OC)cc(C)cc13)C[C@H](C)N[C@H]2C` [ANCISTROEALAINE B], the IC50 in the series with Plasmodium falciparum [1] turned out to be 1.74 µM; with Plasmodium falciparum [3] it was 0.76 µM; in [4] it was 3.85 µM; in the series with Trypanosoma cruzi it was 32.5 µM; with Leishmania donovani, 37.9 µM; in the series on L6 it was 77.8 µM. Besides, the values for the selectivity ratio in [6] and in series [8] were 102 and 44.7, respectively.
Consider `COc1cc(OC)c(-c2ccc(O)c3c(OC)cc(C)cc23)c2c1C(C)=N[C@@H](C)C2`, for which the IC50 in the series on Plasmodium falciparum [1] came to 2.69 µM; in the series on Plasmodium falciparum [3], 1.06 µM; in series [4], 1.46 µM; in the series with Trypanosoma cruzi it was 43.4 µM; with Leishmania donovani it was 13.4 µM; with L6 it was 101 µM. The Activity in the series with CCRF-CEM [9] and in the series on ADR5000 cell line [10] was under 20% each time. Moreover, the figures for the selectivity ratio in series [6] and in [8] were 95.3 and 37.5, respectively.
`COc1cc([C@@H]2c3cc4c(cc3[C@H](O)[C@H]3COC(=O)[C@H]23)OCO4)cc(OC)c1OC` [PODOFILOX] displayed a concentration for half-maximal inhibition (IC50) in the series on L6 of 0.041 µM.
For `COc1cc(O)c2c(c1)C[C@H](C)N[C@@H]2C`, the result (with Plasmodium falciparum [1]; in the series with Plasmodium falciparum [3]; in series [4]; in the series on Trypanosoma cruzi; in the series on Leishmania donovani) was inactive.
`COc1cc(O)c(-c2cc(-c3c(C)cc(O)c4c(OC)ccc(-c5c(O)cc(OC)c6c5C[C@@H](C)N[C@@H]6C)c34)c(O)c3c(OC)cc(C)cc23)c2c1[C@H](C)N[C@H](C)C2`: the IC50 with Plasmodium falciparum [1] is 0.047 µM; in the series with Plasmodium falciparum [3] it was 0.064 µM; in series [4], 1.8 µM; in the series with ADR5000 cell line [5] it was 27.7 µM; with Trypanosoma cruzi, 41.8 µM; in the series with CCRF-CEM [7], 1.5 µM. The IC50 is over 100 µM in the series on Leishmania donovani and 15.9 µM in the series on L6. In series [2], the “Ratio IC50” value was 18.5. In addition, the figures for the selectivity ratio in series [6] and in [8] were 249 and 339, respectively.
Regarding `COc1cc(O)c2c(c1)C[C@H](C)N=C2C`, the outcome (with Plasmodium falciparum [1]; with Plasmodium falciparum [3]; in series [4]; with Trypanosoma cruzi; in the series on Leishmania donovani) was inactive.
Regarding `O=C(Cn1ccnc1[N+](=O)[O-])NCc1ccccc1` [BENZNIDAZOLE], half-maximal inhibition in the series with Trypanosoma cruzi (IC50) was put at 3.56 µM.
With `COc1cc(C)cc2c(-c3c(O)cc(O)c4c3C[C@@H](C)N[C@H]4C)ccc(O)c12`, the IC50 came out at 9.94 µM in the series on Plasmodium falciparum [1]; 12.9 µM in the series on Plasmodium falciparum [3]; 15.3 µM in [4]; 237 µM in the series with Trypanosoma cruzi; 26.4 µM in the series with Leishmania donovani; 79.1 µM with L6. Besides, the selectivity ratio was determined as 6.13 in series [6] and 7.95 in series [8].
`COc1cc(C)cc2c(-c3c(O)cc(O)c4c3C[C@@H](C)N[C@@H]4C)ccc(O)c12` [KORUPENSAMINE A]: half-maximal inhibition with Plasmodium falciparum [11] (IC50) was put at 0.82 µM.
